In ChEMBL document CHEMBL2396536, “Curcuminoids block TGF-β signaling in human breast cancer cells and limit osteolysis in a murine model of breast cancer bone metastasis” (J Nat Prod, 2013):
pIC50: −log10 of the molar value. Active and inactive are the calls of the source. The rule behind the calls is not given here.

Assays:
MDA-MB-231 [1] = experiment: Inhibition of osteolytic bone metastases in human MDA-MB-231 cells xenografted in athymic nude mouse left cardiac ventricle assessed as reduction of bone-tumor interface at 50 mg/kg, ip administered every other day for 3 weeks; type: functional; settings: MDA-MB-231, Heart left ventricle, 504 h, route intraperitoneal
How it was run: (§1)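 Intracardiac MDA-MB-231 model in nude mice, dosed ip every other day for 21 days. Mid-sagittal tibia and femur sections TRAP-stained. TRAP+ multinucleated (>3 nuclei) cells counted at 40x along the tumor-bone interface. Expressed as osteoclasts per mm of interface.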

Mus musculus [2] = experiment: Toxicity in human MDA-MB-231 cells xenografted athymic nude mouse left cardiac ventricle assessed as effect on white blood cells at 50 mg/kg, ip administered every other day for 3 weeks (reference value: 5.84 +/- 1.3 K/uL); settings: in vivo, 504 h
MDA-MB-231 [3] = experiment: Inhibition of osteolytic bone metastases in human MDA-MB-231 cells xenografted in athymic nude mouse left cardiac ventricle assessed as reduction in lytic bone lesion area at 25 to 50 mg/kg, ip administered every other day for 3 weeks measured on day 16 relative to control; type: functional, Heart left ventricle; settings: dose mg/kg 25-50; route intraperitoneal
How it was run: (§2)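 Four-week female athymic nude mice inoculated with 1 × 10^5 MDA-MB-231 cells in 0.1 mL PBS into the left cardiac ventricle. Dosed ip at 25 or 50 mg/kg or vehicle every other day from day 1 for 21 days, n = 11/group. Lytic lesion area quantified on radiographs on days 12, 16 and 21. Two-way ANOVA with Bonferroni.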

Mus musculus [4] = experiment: Effect on orthotopic tumor mass in human MDA-MB-231 cells xenografted athymic nude mouse mammary fat pad at 25 to 50 mg/kg, ip administered every other day for 3 weeks
MDA-MB-231 [5] = experiment: Inhibition of osteolytic bone metastases in human MDA-MB-231 cells xenografted in athymic nude mouse left cardiac ventricle assessed as effect on tumor burden at 25 to 50 mg/kg, ip administered every other day for 3 weeks by histological analysis; type: functional, organism-based; settings: Heart left ventricle
How it was run: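 Intracardiac MDA-MB-231 model in female nude mice, dosed ip every other day for 21 days, n = 11/group. Hindlimbs harvested day 21, formalin-fixed and EDTA-decalcified. Tumor area measured blinded on mid-sagittal 5 μm H&E sections of tibiae and femora at 10x magnification.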

Mus musculus [6] = experiment: Toxicity in human MDA-MB-231 cells xenografted athymic nude mouse left cardiac ventricle assessed as effect on hematocrit at 50 mg/kg, ip administered every other day for 3 weeks (reference value: 30.2 +/- 1.5%); type: organism-based, Heart; set-up: dose 50 mg/kg, route intraperitoneal; settings: in vivo, 504 h
Mus musculus [7] = experiment: Toxicity in human MDA-MB-231 cells xenografted athymic nude mouse left cardiac ventricle assessed as effect on spleen weight at 50 mg/kg, ip administered every other day for 3 weeks (reference value: 0.134 +/- 0.02 gram); type: organism-based; set-up: dose 50 mg/kg, route intraperitoneal; settings: in vivo, 504 h
MDA-MB-231 [8] = experiment: Cytotoxicity against human MDA-MB-231 cells assessed as cell viability by MTT assay; type: cell-based
How it was run: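 MDA-MB-231 plated at 5 × 10^4 cells/cm2 and held overnight in DMEM with 10% FBS at 37°C and 5% CO2. Pre-incubated 4 h with compound in 2% FBS DMEM, then medium refreshed with TGF-β1 (5 ng/mL) for 24 h. Cell number read by MTT reduction.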

Mus musculus [9] = experiment: Toxicity in human MDA-MB-231 cells xenografted athymic nude mouse left cardiac ventricle assessed as effect on white blood cells at 25 mg/kg, ip administered every other day for 3 weeks (reference value: 5.84 +/- 1.3 K/uL); settings: in vivo, 504 h
Mus musculus [10] = experiment: Toxicity in human MDA-MB-231 cells xenografted athymic nude mouse left cardiac ventricle assessed as effect on liver weight at 25 mg/kg, ip administered every other day for 3 weeks (reference value: 1 +/- 0.10 gram); type: organism-based, Heart; set-up: dose 25 mg/kg, route intraperitoneal; settings: in vivo, 504 h
[11] = molecular target: Mothers against decapentaplegic homolog 2 (Homo sapiens) (UniProt Q15796); experiment: Inhibition of TGF-beta-induced Smad2 phosphorylation in human MDA-MB-231 cells treated 12 hrs before TGF-beta challenge measured after 1 hr by Western blotting; type: cell-based
Sequence of Mothers against decapentaplegic homolog 2 (Homo sapiens) (Q15796 whole entry): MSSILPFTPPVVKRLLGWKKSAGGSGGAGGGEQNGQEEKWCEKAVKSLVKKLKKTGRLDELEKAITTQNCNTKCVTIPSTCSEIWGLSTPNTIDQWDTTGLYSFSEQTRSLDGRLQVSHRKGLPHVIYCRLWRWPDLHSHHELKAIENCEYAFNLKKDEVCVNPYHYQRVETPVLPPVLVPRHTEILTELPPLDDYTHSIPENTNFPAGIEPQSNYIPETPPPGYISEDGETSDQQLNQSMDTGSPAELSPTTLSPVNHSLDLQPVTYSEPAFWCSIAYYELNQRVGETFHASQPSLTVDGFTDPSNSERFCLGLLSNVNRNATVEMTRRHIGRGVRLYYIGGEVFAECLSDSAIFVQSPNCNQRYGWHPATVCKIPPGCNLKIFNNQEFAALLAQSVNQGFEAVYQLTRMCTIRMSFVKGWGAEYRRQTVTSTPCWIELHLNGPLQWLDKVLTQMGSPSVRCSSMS
How it was run: (§3)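 Subconfluent MDA-MB-231 pre-treated 12 h with compound (80 μM), then TGF-β (5 ng/mL) for 1 h. RIPA whole-cell lysates (18 μg) run on SDS-PAGE and transferred to PVDF. Probed with rabbit anti-phospho-Smad2, phospho-Smad3, phospho-p38 or Ets-1 (1:1000, overnight, 4 °C). β-actin used as loading control. Chemiluminescent detection; three independent experiments.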

[12] = molecular target: Mothers against decapentaplegic homolog 3 (Homo sapiens) (UniProt P84022); experiment: Inhibition of TGF-beta-induced Smad3 phosphorylation in human MDA-MB-231 cells treated 12 hrs before TGF-beta challenge measured after 1 hr by Western blotting; type: cell-based; how it was run: as §3
Sequence of Mothers against decapentaplegic homolog 3 (Homo sapiens) (P84022 2-425 limits assumed): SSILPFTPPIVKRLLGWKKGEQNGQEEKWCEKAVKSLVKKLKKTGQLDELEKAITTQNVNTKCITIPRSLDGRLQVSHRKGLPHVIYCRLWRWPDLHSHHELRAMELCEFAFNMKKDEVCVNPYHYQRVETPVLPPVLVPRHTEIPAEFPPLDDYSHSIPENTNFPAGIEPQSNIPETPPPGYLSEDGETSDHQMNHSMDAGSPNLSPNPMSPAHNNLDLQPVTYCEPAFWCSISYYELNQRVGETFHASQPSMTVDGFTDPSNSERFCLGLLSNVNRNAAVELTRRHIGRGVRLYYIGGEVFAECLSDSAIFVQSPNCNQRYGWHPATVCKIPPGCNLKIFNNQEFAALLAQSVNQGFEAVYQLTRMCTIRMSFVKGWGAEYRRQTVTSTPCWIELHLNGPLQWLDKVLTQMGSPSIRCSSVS

[13] = molecular target: MAP kinase p38 (Homo sapiens) (UniProt O15264+Q15759+Q16539+P53778); experiment: Inhibition of TGF-beta-induced p38 phosphorylation in human MDA-MB-231 cells treated 12 hrs before TGF-beta challenge measured after 1 hr by Western blotting; type: cell-based; how it was run: as §3
Mus musculus [14] = experiment: Toxicity in human MDA-MB-231 cells xenografted athymic nude mouse left cardiac ventricle assessed as effect on bone-forming osteoblast cell at 25 to 50 mg/kg, ip administered every other day for 3 weeks; type: organism-based, Heart; set-up: dose 25-50 mg/kg, route intraperitoneal; settings: in vivo, 504 h
MDA-MB-231 [15] = experiment: Inhibition of osteolytic bone metastases in human MDA-MB-231 cells xenografted in athymic nude mouse left cardiac ventricle assessed as improvement in body weight at 25 to 50 mg/kg, ip administered every other day for 3 weeks measured on day 16 relative to vehicle-treated control; type: functional, organism-based; settings: Heart left ventricle
Mus musculus [16] = experiment: Toxicity in human MDA-MB-231 cells xenografted athymic nude mouse left cardiac ventricle assessed as effect on alanine aminotransferase at 25 mg/kg, ip administered every other day for 3 weeks (reference value: 7.04 +/- 2.2 U/L); type: organism-based, Heart; set-up: dose 25 mg/kg, route intraperitoneal; settings: in vivo, 504 h
Mus musculus [17] = experiment: Toxicity in human MDA-MB-231 cells xenografted athymic nude mouse left cardiac ventricle assessed as effect on liver weight at 50 mg/kg, ip administered every other day for 3 weeks (reference value: 1 +/- 0.10 gram); type: organism-based, Heart; set-up: dose 50 mg/kg, route intraperitoneal; settings: in vivo, 504 h
MDA-MB-231 [18] = experiment: Inhibition of TGF-beta-induced PTHrP secretion in human MDA-MB-231 cells treated 4 hrs before TGF-beta challenge measured after 24 hrs by radioimmunoassay; type: functional, cell-based
How it was run: (§4)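 MDA-MB-231 plated at 5 × 10^4 cells/cm2 and held overnight in DMEM with 10% FBS. Pre-treated 4 h with compound (0.1–100 μM in methods; 0.1–300 μM in legend) in 2% FBS, then recombinant human TGF-β1 (5 ng/mL) or medium alone for 24 h. PTHrP measured in conditioned media by radioimmunoassay, n = 4 wells/group. IC50 from four-parameter logistic fit.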

Mus musculus [19] = experiment: Toxicity in human MDA-MB-231 cells xenografted athymic nude mouse left cardiac ventricle assessed as effect on platelets at 50 mg/kg, ip administered every other day for 3 weeks (reference value: 513 +/- 54 K/uL); type: organism-based, Heart; set-up: dose 50 mg/kg, route intraperitoneal; settings: in vivo, 504 h
Mus musculus [20] = experiment: Toxicity in human MDA-MB-231 cells xenografted athymic nude mouse left cardiac ventricle assessed as effect on hematocrit at 25 mg/kg, ip administered every other day for 3 weeks (reference value: 30.2 +/- 1.5%); type: organism-based, Heart; set-up: dose 25 mg/kg, route intraperitoneal; settings: in vivo, 504 h
MDA-MB-231 [21] = experiment: Inhibition of TGF-beta-induced Ets-1 expression in human MDA-MB-231 cells treated 12 hrs before TGF-beta challenge measured after 1 hr by Western blotting
MDA-MB-231 [22] = experiment: Inhibition of osteolytic bone metastases in human MDA-MB-231 cells xenografted in athymic nude mouse left cardiac ventricle assessed as improvement in host survival at 25 to 50 mg/kg, ip administered every other day for 3 weeks measured on day 16 relative to vehicle-treated control; type: functional, organism-based; settings: Heart left ventricle
How it was run: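 Intracardiac MDA-MB-231 nude mice (n = 11/group) dosed ip every other day for 3 weeks. Survival shown by Kaplan–Meier and analyzed by logrank test with post-hoc logrank test for trend.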

MDA-MB-231 [23] = experiment: Inhibition of TGF-beta-induced PTHrP secretion in human MDA-MB-231 cells at 100 uM treated 4 hrs before TGF-beta challenge measured after 24 hrs by radioimmunoassay; type: functional, cell-based; how it was run: as §4
Mus musculus [24] = experiment: Toxicity in human MDA-MB-231 cells xenografted athymic nude mouse left cardiac ventricle assessed as effect on alanine aminotransferase at 50 mg/kg, ip administered every other day for 3 weeks (reference value: 7.04 +/- 2.2 U/L); type: organism-based, Heart; set-up: dose 50 mg/kg, route intraperitoneal; settings: in vivo, 504 h
MDA-MB-231 [25] = experiment: Inhibition of osteolytic bone metastases in human MDA-MB-231 cells xenografted in athymic nude mouse left cardiac ventricle assessed as reduction of bone-tumor interface at 25 mg/kg, ip administered every other day for 3 weeks; type: functional; settings: MDA-MB-231, Heart left ventricle, 504 h, route intraperitoneal; how it was run: as §1
MDA-MB-231 [26] = experiment: Inhibition of osteolytic bone metastases in human MDA-MB-231 cells xenografted in athymic nude mouse left cardiac ventricle assessed as reduction in lytic bone lesion area at 25 to 50 mg/kg, ip administered every other day for 3 weeks measured on day 21 relative to control; type: functional, Heart left ventricle; settings: dose mg/kg 25-50; route intraperitoneal; how it was run: as §2
MDA-MB-231 [27] = experiment: Inhibition of osteolytic bone metastases in human MDA-MB-231 cells xenografted in athymic nude mouse left cardiac ventricle assessed as reduction of bone lysis at 25 to 50 mg/kg, ip administered every other day for 3 weeks measured on day 21; type: functional, Heart left ventricle; settings: dose mg/kg 25-50; route intraperitoneal; how it was run: as §2
Mus musculus [28] = experiment: Toxicity in human MDA-MB-231 cells xenografted athymic nude mouse left cardiac ventricle assessed as effect on spleen weight at 25 mg/kg, ip administered every other day for 3 weeks (reference value: 0.134 +/- 0.02 gram); type: organism-based; set-up: dose 25 mg/kg, route intraperitoneal; settings: in vivo, 504 h
Mus musculus [29] = experiment: Toxicity in human MDA-MB-231 cells xenografted athymic nude mouse left cardiac ventricle assessed as effect on platelets at 25 mg/kg, ip administered every other day for 3 weeks (reference value: 513 +/- 54 K/uL); type: organism-based, Heart; set-up: dose 25 mg/kg, route intraperitoneal; settings: in vivo, 504 h

inhibition [11]: Active
inhibition [12]: Active
inhibition [13]: inactive
pIC50 (MDA-MB-231 [18]): 4.62
SMILES: O=C(/C=C/c1ccc(O)cc1)CC(=O)/C=C/c1ccc(O)cc1 [BISDEMETHOXYCURCUMIN]
inhibition in vivo at 50 mg/kg (MDA-MB-231 [1]): 48%
Activity (Mus musculus [2]): 6.83 K/uL
inhibition (INH) (MDA-MB-231 [3]): 51%
Activity (Mus musculus [4]): inactive
inhibition (MDA-MB-231 [5]): inactive
Activity (Mus musculus [6]): 31.1%
Activity (Mus musculus [7]): 0.139 g
MTC (MDA-MB-231 [8]): 82 µM
Activity (Mus musculus [9]): 4.69 K/uL
Activity (Mus musculus [10]): 0.987 g
Activity (Mus musculus [14]): Non-toxic
Activity (MDA-MB-231 [15]): Active
Activity (Mus musculus [16]): 7.13 U/L
Activity (Mus musculus [17]): 1.1 g
inhibition (MDA-MB-231 [18]): Dose-dependent effect
minimal effective concentration (MDA-MB-231 [18]; read-out: MEC): 13 µM
Activity (Mus musculus [19]): 589 K/uL
Activity (Mus musculus [20]): 30.6%
inhibition (MDA-MB-231 [21]): Active
Activity (MDA-MB-231 [22]): Active
inhibition (MDA-MB-231 [23]): Active
Activity (Mus musculus [24]): 5.02 U/L
inhibition in vivo at 25 mg/kg (MDA-MB-231 [25]): 53%
inhibition (INH) (MDA-MB-231 [26]): 57%
inhibition (INH) (MDA-MB-231 [27]): >50%
Activity (Mus musculus [28]): 0.129 g
Activity (Mus musculus [29]): 485 K/uL
